Compound activity (PubChem)
H69AR inhibit – growth inhibitors of human H69AR lung tumor cells; viability, % at 10 µM; 85,000 compounds, 6% hits; AID 598; H69AR lung tumor viability, ATP luminescence, 72 h; active compounds read low;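 active = viability at or below 40%; inactive = viability above 40%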;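 also: multidrug resistant small cell line overexpressing MRP-1 efflux transporter; 100% = mean luminescence of untreated control wells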
Lung fibro prol – blocks proliferation of human lung fibroblasts. 85,000 compounds, 1.1% hits. viability, % at 10 µM. LL 47 human lung fibroblast viability, ATP luminescence; active compounds read low. AID 719;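 active = viability at or below 50% in the single dose screen; inactive = viability above 50%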;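 also: compound exposure lasted 72 h before the ATP readout; 100% = median luminescence of untreated cell-only wells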
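Signal: luminescent ATP detection, CellTiter-Glo; assay system: LL 47 human lung fibroblasts; input: 1,150 cells/well; incubation: overnight cell rest, 72 h compound treatment at 37 °C; measure: % viability versus median cells-only luminescence; medium: IMEM growth medium with 15% fetal bovine serum; dosing: compound addition at 0.1% DMSO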
Jurkat tox 60K – cytotoxic compounds reducing Jurkat cell viability. 56,000 compounds, 1.2% hits. inhibition, % at 4 µM. Jurkat E6.1 viability, ATP luminescence, 48 h. AID 463;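 active = inhibition above the mean inhibition of all tested compounds plus 3 SD, cut at about 28% in these data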
HUVEC inhibit – blocks proliferation of human endothelial cells; HUVEC proliferation, CellTiter-Glo luminescence, 72 h; active compounds read low; 86,000 compounds, 1.1% hits; viability, % at 10 µM (by protocol);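 active = viability at or below 30%; inactive = viability above 30%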;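 also: 100% = median luminescence of DMSO-only cell control wells on each plate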
Active calls of the source: *; nt = not tested or not shown. A selection: hits, their analogues and other compounds. The true share with any hit is near 6.4%.

SMILES	H69AR inhibit	Lung fibro prol	Jurkat tox 60K	HUVEC inhibit
COc1cccc(C2=NOC(C(=O)NC(C)C)C2)c1 (configuration not stated)	99.3	98.8	-0.9	95.2
COc1ccc(Cc2nnc3n2N=C(c2cc4ccccc4o2)CS3)cc1OC	35.0*	94.1	3.7	82.1
O=C(CN1CCN(Cc2ccccc2)CC1)c1ccc(Br)cc1	77.4	100.5	3.6	93.4
CC(C)(C)C1=C(C#N)C(c2cc3c(cc2Br)OCO3)C(C#N)=C(N)O1 (configuration not stated)	45.9	85.0	0.3	81.5
O=C(Nc1ccc(Cl)cc1)NC1CCCCC1Cc1ccco1 (configuration not stated)	6.6*	96.0	nt	61.2
O=C(COc1cccc(C(F)(F)F)c1)Nc1ccc(S(=O)(=O)N2CCCC2)cc1	89.4	96.2	2.1	95.0
O=C(Nc1nnc(-c2ccco2)s1)c1ccccc1	100.7	102.5	1.0	92.6
O=C(Nc1nc(-c2ccccn2)cs1)c1ccc(Cl)s1	2.9*	28.3*	48.4*	28.3*
Cc1ccc(NC(=O)C2=C(O)CCn3c2nc2ccccc23)cc1	26.0*	83.9	nt	93.5
COCCn1c(N)c(C(=O)NCC2CCCO2)c2nc3ccccc3nc21 (configuration not stated)	58.2	91.0	nt	72.1
CC(C)c1nc(SCC(=O)N2CCCc3ccccc32)c2c(=O)n(C)c(=O)n(C)c2n1	14.2*	83.7	nt	57.4
CCCc1nc2ccccc2c(=O)n1/N=C/c1c(C)[nH]n(-c2ccc(C)cc2)c1=O	27.1*	87.8	20.5	64.3
CCOc1ccc2c(c1)-c1c(ssc1=S)C(C)(C)N2C	32.3*	97.4	nt	77.3
Cc1ccc(NC(=O)c2ccccc2O)cc1	80.6	93.8	5.2	96.2
CCc1[nH]nc2c1C(c1ccsc1)C(C#N)=C(N)O2 (configuration not stated)	61.3	98.4	nt	81.7
Cc1cccc2cc(CN(Cc3nnnn3C3CCCC3)C3CCCCC3)c(=O)[nH]c12	78.0	102.3	-5.1	82.6
COc1ccc(NC(=O)CSc2nnc(CNC(=O)COc3ccc(Cl)cc3)o2)c(OC)c1	107.3	44.4*	1.5	93.3
COc1cc2[nH]c(=O)n3nc(-c4ccccc4)nc3c2cc1OC	46.2	111.7	nt	86.6
Nc1c(S(=O)(=O)c2cccc(Cl)c2)c2nc3ccccc3nc2n1/N=C/c1ccc(O)c(O)c1	1.3*	13.7*	5.9	6.0*
COc1ccc(NCc2nnc(SCC(=O)c3ccc(OC)cc3)o2)cc1	96.2	92.6	nt	86.7
COc1ccc(C(c2nnnn2CCc2ccccc2)N2CCN(C3CCCC3)CC2)cc1OC (configuration not stated)	93.5	98.6	-5.6	112.7
COC(=O)/C=C/S(=O)(=O)c1ccc(NC(C)=O)cc1	1.0*	nt	70.9*	79.6
O=S1(=O)C=C(Sc2nc3ccccc3s2)c2ccccc21	102.7	3.1*	101.7*	12.4*
Cc1ccc2cc(C#N)c(NCCNC(=O)C3CC3)nc2c1C	92.5	101.6	6.6	95.8
COC(=O)c1c(NC(=O)c2ccco2)sc(C(=O)Nc2ccc(F)cc2)c1C	3.6*	100.3	-4.2	34.5
SMILES	H69AR inhibit	Lung fibro prol	Jurkat tox 60K	HUVEC inhibit
COc1ccccc1-n1c(=O)oc2ccc(Cl)cc2c1=O	1.5*	50.4	18.6	20.1*
CCN(CCCNC(=O)c1[nH]c(C)c(C(C)=O)c1C)c1ccccc1	72.9	101.0	9.7	87.3
N#CC1=C(C2CC2)CC(c2ccccc2)C(C#N)=C1N (configuration not stated)	38.6*	81.0	2.1	71.5
CCOCCn1c(N2CCN(c3ccccc3)CC2)nc2c1c(=O)n(C)c(=O)n2C	99.8	100.9	nt	103.7
c1nc(N2CCNCC2)c2sc3nc(N4CCOCC4)c4c(c3c2n1)CCC4	7.9*	4.0*	nt	72.4
COc1cccc(-n2c(SCC(N)=O)nc3c([nH]c4ccccc43)c2=O)c1	23.2*	65.6	nt	72.3
COc1ccc(S(=O)(=O)N2N=C(C)Oc3ccccc3C2=O)cc1	16.0*	46.5*	nt	58.4
Cn1c(OCc2ccc3c(c2)OCO3)nc2c1c(=O)n(Cc1cccc(Cl)c1)c(=O)n2C	57.7	100.5	nt	93.1
Cc1cccnc1Nc1nc(-c2ccccn2)cs1	0.4*	3.2*	nt	16.1*
Cc1cc(C)c(NC(=O)CS(=O)CC(=O)NC2CCCc3ccccc32)c(C)c1 (configuration not stated)	82.4	93.1	nt	78.5
Cc1nn(-c2ccccc2)c(Cl)c1C(=O)N1CCN(c2ncnc3c2cnn3-c2ccccc2)CC1	33.9*	54.7	-1.3	2.7*
CCC1Oc2nc(SC)nnc2-c2ccccc2N1C(=O)c1ccccc1 (configuration not stated)	24.8*	83.5	-4.1	91.2
CCN1CCN(c2nc3ccccc3nc2C(C#N)C(=O)OC2CCCCC2)CC1 (configuration not stated)	49.9	80.7	3.0	37.4
CCOc1ccccc1NC(=O)c1ccc2nccnc2c1	80.4	104.8	3.3	82.5
COc1cc(-c2nc(-c3ccc(NC(=O)c4ccc5c(c4)OCO5)cc3)no2)cc(OC)c1OC	12.9*	73.5	4.9	28.3*
Cc1ccc(-n2ncc3c(=O)[nH]c(SCC(=O)N4CCOCC4)nc32)cc1	56.3	90.2	8.3	90.9
O=c1c(-c2cc3ccccc3o2)[n+]([O-])c2ccccc2n1OCc1ccccn1	35.8*	94.5	nt	66.0
O=C(CCCCCN1C(=O)c2ccccc2C1=O)Nc1ccc(F)cc1	93.8	105.4	nt	100.8
COCCNC(=O)CSc1nc2cc(OC)c(OC)cc2c(=O)n1Cc1ccc(OC)cc1	94.5	91.5	nt	102.2
Oc1ccccc1-c1cc(-c2ccccc2Cl)[nH]n1	22.1*	100.8	6.5	25.0*
CSc1nc(C2CC2)cc(-c2cccs2)c1C#N	8.6*	31.6*	-1.6	29.9*
COc1ccc(-c2nc3ccccc3s2)cc1O	45.1	94.3	-4.4	82.2
CN(CC(=O)Nn1cnnc1)S(=O)(=O)c1ccc(Br)cc1	100.1	101.7	nt	109.0
O=C(O)CC(NC(=O)COc1ccc(Cl)cc1Cl)C(=O)O (configuration not stated)	85.7	105.2	nt	93.0
Clc1ccc(N=c2ssnc2Cl)cc1	1.9*	84.0	nt	67.1
SMILES	H69AR inhibit	Lung fibro prol	Jurkat tox 60K	HUVEC inhibit
CC1CCCCC1NC(=S)Nc1ccc(SC(F)F)cc1 (configuration not stated)	32.0*	44.4*	nt	41.6
O=C(CC(=O)c1cc(Cl)ccc1O)c1ccccc1	11.2*	40.2*	22.6	35.1
CC1C(C(=O)Nc2ccccc2)CCCC1(C)C(=O)O (configuration not stated)	103.5	111.2	nt	115.2
CCOC(=O)C1CCCN(C(=O)c2cc3ncc(Br)cn3n2)C1 (configuration not stated)	97.8	93.2	-4.8	102.5
COc1cccc(CN2C(=O)C3(C(C#N)=C(N)OC4=C3C(=O)CCC4)c3ccccc32)c1 (configuration not stated)	18.9*	20.4*	-1.6	4.0*
Cc1onc(-c2ccccc2Cl)c1C(=O)N1CCCc2ccccc21	23.2*	90.6	10.9	90.1
O=C(O)c1cc2ccccc2n1-c1ccccc1	93.7	97.5	-6.4	92.0
O=C(c1cc(-c2ccccc2)nc2ccccc12)N1CCN(c2ccccn2)CC1	57.7	94.6	-4.2	86.3
